MeAIB uptake and Thr uptake data for 2 compounds are collected here from ChEMBL document CHEMBL1122321, “Synthesis and transport applications of 3-aminobicyclo[3.2.1] octane-3-carboxylic acids” (1983).

What all share (assay type): functional
Experiment [1] has as its system Mus musculus. Put plainly: Inhibition of MeAIB(10e-4) uptake by Ehrlich cell at the specified Conc of 2.5 mM expressed as mM/kg of cell water/min. The method, boiled down: (§1)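 ¹⁴C-MeAIB uptake by Ehrlich ascites tumor cells propagated in Swiss white mice and washed in Na⁺-free media. Uptake ran for 1 min at 37 °C in 5% cell suspensions in Na⁺-containing Krebs-Ringer bicarbonate under 5% CO₂–O₂ (pH 7.4). Stopped by ice-cold dilution and centrifugation. ¹⁴C in the medium and in a sulfosalicylic acid cell extract was counted by liquid scintillation. Extracellular water was measured by sucrose.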

The subject of experiment [2] is Mus musculus. Put plainly: Inhibition of MeAIB(10e-4) uptake by Ehrlich cell at the specified Conc of 10 mM expressed as mM/kg of cell water/min. The method, boiled down:
as §1

For experiment [3], the species on record is Rattus norvegicus. Put plainly: Inhibition of threonine (0.5*10e-4) uptake by rat Hepatoma cells(HTC) at the specified Conc of 2.5 mM expressed as nM/mg of protein/min. The method, boiled down:
(§2)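 HTC hepatoma monolayers were grown in Medium 199 (pH 7.4, 26 mM NaHCO₃, antibiotics, 5–8% FBS) under 5% CO₂/95% air and seeded 3–4 days before testing. A 1-min uptake ran in Krebs-Ringer phosphate (pH 7.4, 37 °C), then the cells were washed with ice-cold Na⁺-free choline medium. Cells were extracted with 5% TCA and counted by scintillation. Protein was measured by modified Lowry with SDS and a BSA standard.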

For experiment [4], the species on record is Rattus norvegicus. The experiment is described as follows: Inhibition of threonine (0.5*10e-4) uptake by rat Hepatoma cells(HTC) at the specified Conc of 10 mM expressed as nM/mg of protein/min. The method, boiled down: as §2
For experiment [5], the species on record is Rattus norvegicus. The experiment is described as follows: Inhibition of threonine (0.5*10e-4) uptake by rat Hepatoma cells(HTC) at the specified Conc of 0.5 mM expressed as nM/mg of protein/min. The procedure, abridged:
as §2

Experiment [6] has as its system Mus musculus. Put plainly: Inhibition of MeAIB(10e-4) uptake by Ehrlich cell at the specified Conc of 0.5 mM expressed as mM/kg of cell water/min. The method, boiled down:
as §1

For experiment [7], the system named is Mus musculus. Put plainly: Inhibition of MeAIB(10e-4) uptake by Ehrlich cell at the specified Conc of 0.25 mM expressed as mM/kg of cell water/min. The procedure, abridged:
as §1

Each structure is given as a SMILES string.

As to `N[C@]1(C(=O)O)C[C@@H]2CC[C@@H](C2)C1`, the MeAIB uptake in experiment [1] is given as 0.64; in experiment [2], 0.61; in experiment [6], 0.66; in experiment [7], 0.67. In addition, the Thr uptake is recorded as 3.52 in experiment [3], 3.45 in experiment [4] and 3.81 in experiment [5].

In the case of `CC(O)C(N)C(=O)O` (stereo not drawn), the Thr uptake in experiment [4] is reported as 0.12.
